Screening data as filed in PubChem.
TbHK1 inh: T. brucei hexokinase 1 inhibition; recombinant TbHK1, G6PDH-coupled NADH A340; AID 1430; actives 0.11% (n = 220,000); inhibition, % at 10 µM;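 active = inhibition of 50% or more in the single-dose primary screen; inactive = inhibition below 50%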
Hck-Nef inh: blocks Nef-activated human Hck kinase; actives 0.68% (n = 220,000); P08631; Recombinant Hck-YEEI plus Nef, Z-Lyte FRET kinase assay; inhibition, % at 20 µM;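 active = Hck-Nef kinase inhibition above about 50%, limit read from the data; inactive = inhibition below that limit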;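 note: 0% = DMSO with Hck plus Nef and 100% = Hck alone without Nef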
Runt-SMMHC FRET: Runt domain-CBFb-SMMHC interaction inhibition; inhibition, % at 20 µM; actives 0.74% (n = 220,000); Cerulean-Runt/Venus-CBFb-SMMHC FRET ratio 530/480, 1 h;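 active = mean inhibition across duplicate retests at 20 µM reaching about 50%, limit read from the data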;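 note: 0% = DMSO wells and 100% = wells with excess untagged CBFb-SMMHC; inhibitors lower the FRET ratio by blocking Runt binding to CBFb-SMMHC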
Target sequence (Q01196 whole entry, looked up, the tested form may be a part): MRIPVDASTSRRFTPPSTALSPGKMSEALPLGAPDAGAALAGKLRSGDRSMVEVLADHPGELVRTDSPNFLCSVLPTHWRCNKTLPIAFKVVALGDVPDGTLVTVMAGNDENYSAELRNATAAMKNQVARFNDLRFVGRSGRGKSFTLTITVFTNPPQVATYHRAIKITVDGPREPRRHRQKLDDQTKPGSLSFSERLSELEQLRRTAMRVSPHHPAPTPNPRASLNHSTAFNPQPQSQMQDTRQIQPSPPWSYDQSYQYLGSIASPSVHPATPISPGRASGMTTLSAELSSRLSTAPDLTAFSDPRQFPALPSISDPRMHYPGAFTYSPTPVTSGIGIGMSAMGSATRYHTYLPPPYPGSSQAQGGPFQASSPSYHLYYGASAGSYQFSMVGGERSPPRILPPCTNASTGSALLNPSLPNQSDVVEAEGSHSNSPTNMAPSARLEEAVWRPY
Target sequence (Q13951 whole entry, looked up, the tested form may be a part): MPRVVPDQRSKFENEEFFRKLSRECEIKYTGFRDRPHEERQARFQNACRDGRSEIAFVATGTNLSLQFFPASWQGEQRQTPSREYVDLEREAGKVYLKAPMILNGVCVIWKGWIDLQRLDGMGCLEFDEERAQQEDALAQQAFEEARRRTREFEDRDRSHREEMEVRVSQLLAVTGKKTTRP
RanGTP-Imp inh: disruptors of Ran-importin-beta complex formation – biochemical, FRET, CFP-Ran, YFP-importin-beta, homogeneous, primary screen; cell-free CFP-Ran/YFP-importin-beta FRET ratio; inhibition, % (test concentration not listed); actives 1.1% (n = 300,000);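 active = more than half of the replicate wells show a fall in the fluorescence ratio signal beyond about 16%, limit read from the data, passing the limit was not always enough; inconclusive = exactly half of the replicate wells pass the set limit; inactive = fewer than half of replicates pass the limit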;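 note: 0% = DMSO wells and 100% = Ran loaded with GDP instead of GTP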
Runt-CBFb FRET: blocks binding of human RUNX1 Runt domain to CBFb; Q01196+Q13951; Cerulean-Runt/Venus-CBFb FRET ratio 530/480, 1 h; inhibition, % at 20 µM; actives 0.46% (n = 220,000);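 active = inhibition over about 50% at 20 µM in the single-dose screen, limit read from the data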;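 note: 0% = DMSO wells and 100% = excess unlabeled CBFb competitor control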
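Assay system: Cerulean-Runt domain / Medium: Tris 50 mM pH 7.5, KCl, K2SO4, 0.01% BSA / Timing: protein complex preformed 1 h, compound exposure 1 h, room temperature, dark / Measured by: FRET, excitation 422 nm, emission at 530 and 480 nm / Evaluation: loss of energy transfer signal / Control set: 5 µM unlabeled CBFb as full-inhibition high control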
Active calls of the source: *; ? = inconclusive; / = no result given. The list is not random: actives were taken first. Their share in the collection is about 1.9%.

SMILES | TbHK1 inh | Hck-Nef inh | Runt-SMMHC FRET | RanGTP-Imp inh | Runt-CBFb FRET
COCc1cc(C)nc(OCC(=O)N/N=C/c2ccco2)c1C#N | -28.3 | 3.3 | -2.3 | -0.5 | 0.9
COc1cccc(OC)c1C(=O)Nc1sc2c(c1C(N)=O)CCN(Cc1ccccc1)C2 | / | / | / | 133.7* | /
CC12CCC(=O)N1c1c(sc3nc(N4CCOCC4)c4c(c13)CCCC4)C(=O)N2 (centres undefined) | -29.6 | 60.8* | 95.9* | -1.0 | 5.1
Cc1nc2nc(SCC(=O)O)nn2c(C)c1Cc1ccccc1Cl | -0.6 | 20.1 | -0.5 | 2.2 | -0.2
N=c1c(C(=O)NC2CCCC2)cc2c(=O)n3ccccc3nc2n1CCCN1CCOCC1 | / | / | / | 139.7* | /
CCC1Sc2ccc(S(=O)(=O)CCC(=O)NCc3ccco3)cc2NC1=O (centres undefined) | / | / | / | -110.4 | /
O=C(Nc1cccc(Cl)c1)NC1CC2CCC(C1)N2Cc1ccco1 (centres undefined) | 0.1 | -11.1 | -2.4 | 33.5* | 2.5
CC(C)N1CCc2c(sc(NC(=O)c3ccc(S(=O)(=O)N4CCCCC4C)cc3)c2C(N)=O)C1 (centres undefined) | / | / | / | 107.3* | /
CCC1CCCCN1CCCNC(=O)c1cn(CC)c2ccc(S(=O)(=O)N(C)C3CCCCC3)cc2c1=O (centres undefined) | / | / | / | 0.6 | /
Cc1nn(CCCC(=O)NCCCN2CCN(C)CC2)c(=O)c2c1sc1ccccc12 | / | / | / | 1.2 | /
CCc1ccc(C2C(C#N)=C(N)Oc3cc(N)ccc32)cc1 (centres undefined) | / | / | / | 95.5* | /
C=CCN(CC=C)c1nc2ccccc2nc1C(C#N)C(=O)OC(C)C (centres undefined) | 1.9 | 0.1 | 114.9* | 28.7* | 16.2
CC(=O)c1cc(NC(=O)c2ccc([N+](=O)[O-])cc2)c(=O)oc1C | -13.0 | 8.4 | 15.7 | -0.8 | 21.2
CN1CCN(c2ccc(C(=O)c3ccc(Br)cc3)cc2[N+](=O)[O-])CC1 | -19.3 | 24.4 | 0.9 | -0.1 | -5.5
CC(=O)c1c(NCCc2ccccc2)nc(=S)n(-c2ccccc2)c1C | -1.0 | 1.5 | 2.1 | 4.2 | 2.9
Nc1cccc2c1C(=O)N(C(=O)c1ccc(Cl)c(S(=O)(=O)N3CCCCCC3)c1)C2=O | -4.5 | -17.4 | 61.6* | 19.8* | -11.5
COc1cccc2sc3ccc(C#CC4(N)CCCCC4)cc3c(=O)c12 | / | / | / | 54.6* | /
CC(=O)c1ccc(OCCCC(=O)Nc2ccc(S(=O)(=O)N3CCOCC3)cc2)cc1 | / | / | / | 1.3 | /
COc1ccc(C2C(C#N)=C(N)Oc3c2sc2nc(C)cc(C)c32)cc1 (centres undefined) | -22.0 | -4.8 | -18.2 | 2.4 | -8.2
O=C(CN1CCN(Cc2ccccc2)CC1)Nc1cccc(C(F)(F)F)c1 | -8.5 | 0.5 | -2.8 | 0.6 | -3.3
CC1CN(C(=O)c2ccc(N3CCCCC3)c([N+](=O)[O-])c2)CC(C)O1 (centres undefined) | -9.8 | -18.2 | -0.6 | -0.8 | -0.2
Cc1cccc2cc(C#N)c(NCCNS(=O)(=O)c3ccccc3)nc12 | -1.1 | 21.6 | 58.2* | 12.9 | 26.1
O=C(Oc1cccccc1=O)c1ccccc1 | -11.9 | -1.2 | -0.5 | 63.1* | 2.7
CCN1C(=O)N(S(=O)(=O)C(F)(F)F)[C@@H](c2ccccc2)C(C(=O)OC)=C1C | -14.9 | 26.2 | -0.4 | 34.8* | 0.5
CCn1nc(NC(=O)c2ccco2)c2cc3ccccc3nc21 | -7.8 | 19.5 | 9.9 | 30.1* | 8.6
SMILES | TbHK1 inh | Hck-Nef inh | Runt-SMMHC FRET | RanGTP-Imp inh | Runt-CBFb FRET
CCNC(=O)/C(C#N)=C/c1c(N2CCN(c3ccccc3)CC2)nc2c(C)cccn2c1=O | / | / | / | 20.1* | /
CCN(CC)S(=O)(=O)c1ccc(C(C)NC(=O)Cc2c[nH]c3ccccc23)cc1 (centres undefined) | / | / | / | 3.6 | /
O=C(CCCCCN1C(=O)[C@@H]2Cc3ccccc3CN2C1=O)NCCc1ccccc1 | / | / | / | 0.0 | /
COc1ccccc1N=c1oc2cc(O)ccc2cc1C(N)=O | -4.0 | 140.3* | 42.0 | 179.0* | 9.9
CCc1cc2c(COC(=O)c3c(C)noc3C)cc(=O)oc2cc1O | -0.7 | -22.6 | 86.5* | 17.7* | 51.4*
CCN1CCc2c(sc(NC(=O)c3ccc(S(=O)(=O)N4CCCC4)cc3)c2C(=O)NC)C1 | / | / | / | 45.7* | /
O=C(COC(=O)CCc1c[nH]c2ccccc12)NCc1ccc2c(c1)OCO2 | 3.6 | 24.9 | 2.0 | 1.5 | 1.3
COc1ccccc1CNC(=O)Cn1cc(Br)ccc1=O | / | / | / | 0.2 | /
COc1ccc(CCN2CC(C(=O)NCc3nc(C)c(C)s3)CCC2=O)cc1 (centres undefined) | / | / | / | -0.4 | /
N=c1c(C(=O)NCc2ccc(F)cc2)cc2c(=O)n3ccccc3nc2n1CC1CCCO1 (centres undefined) | -3.9 | 145.4* | 60.4* | 198.5* | 10.4
CCOC(=O)c1c(-c2cccs2)csc1NC(=O)C(C)(C)C | -3.5 | -1.5 | -6.1 | -3.2 | 110.4*
CCSc1nnc(NC(=O)c2ccccc2C)s1 | 2.1 | 25.2 | 0.3 | -0.7 | 1.0
CCOC(=O)c1cc2c(=O)n3cccc(C)c3nc2n(C)c1=N | -10.0 | 148.2* | 37.9 | / | 11.5
O=C(CSc1nnc(-c2ccc(O)cc2)o1)Nc1ccccc1Br | / | / | / | -0.8 | /
C#CCNC(=O)C1=C[C@@H](c2cn(C(C)=O)c3ccccc23)C[C@@H](OCc2ccc(CO)cc2)O1 | -13.1 | 10.9 | -0.7 | 0.5 | -1.4
CCOC(=O)/C(=C/C=C1\Sc2ccccc2N1CC)C(C)=O | -5.1 | 1.0 | -86.6 | -0.3 | -34.9
COc1ccc(C(=O)NC(=S)SCC(=O)O)cc1 | -5.0 | 24.5 | -4.0 | -0.6 | 16.8
O=C1/C(=C/c2ccccc2F)SC(=S)N1CC(=O)N1CCCCC1c1cccnc1 (centres undefined) | / | / | / | -0.1 | /
O=C(O)C(=O)/C(=C\c1cccc2ccccc12)c1ccc2ccccc2n1 | -8.1 | 1.0 | 80.2* | 62.8* | 18.6
Cc1ccc(NC(=O)CN2CCN(C)CC2)cc1Br | / | / | / | 3.0 | /
CCCCN(C(=O)c1ccc2c(c1)OCO2)c1ccccc1 | -11.0 | -5.5 | 0.3 | -2.1 | 2.4
CN(C)CCCC(C)(O)C(C)(C)c1ccccc1 (centres undefined) | -2.8 | 3.3 | -2.8 | -3.2 | 73.4*
CCCn1c(C)nc2c(c1=O)c1nc3ccccc3nc1n2CCC1=CCCCC1 | -7.5 | 5.1 | 64.3* | 1.4 | 21.5
Cc1ccc(Cn2c(=O)sc3ccccc3c2=O)cc1 | 0.8 | 2.4 | -1.0 | -1.2 | -2.1
CCOC(=O)c1c(NC(=O)CSc2nc3nc(C)cc(C)n3n2)sc(CC)c1C | 27.2 | 11.5 | -6.2 | / | -6.0
Cc1sc(NC(=O)CCCC(=O)O)c(C(N)=O)c1-c1ccccc1 | -10.4 | 102.0* | -7.5 | 0.8 | 2.9
CCOC(=O)c1sc(NC(=O)C2CCCO2)c(C(=O)OCC)c1C (centres undefined) | / | / | -0.5 | / | -0.1
Cc1ccc2nc3c(cc2c1)c(NC(=O)c1cccnc1)nn3C | -10.4 | 11.2 | 25.3 | 29.0* | 15.4
COc1ccc(/C=C/C(=O)NC2CCN(Cc3ccccc3)CC2)cc1OC | / | / | / | -0.3 | /
